Source: ChEMBL document CHEMBL4706600, “Synthesis, molecular modeling, in vivo study and anticancer activity against prostate cancer of (+) (S)-naproxen derivatives” (Eur J Med Chem, 2020)
pIC50: −log10 of the molar value. Values belong to the molecule of their own block, whether it stands above or below them. The source made the active and inactive calls. No cut-off for these calls is given here.

Legend:
[1] = system: PC-3; test: Cytotoxicity against human PC-3 cells assessed as reduction in cell viability by […]; format: functional, cell-based
How it was run: (§1)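 Growth of PC-3, DU-145 and LNCaP prostate cancer lines read by MTS tetrazolium proliferation assay. Cisplatin served as the positive reference standard.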

[2] = system: DU-145; test: Cytotoxicity against human DU-145 cells assessed as reduction in cell viability by […]; format: functional, cell-based; how it was run: as §1
[3] = system: LNCaP; test: Cytotoxicity against human LNCaP cells assessed as reduction in cell viability by […]; format: functional, cell-based; how it was run: as §1
[4] = system: LNCaP; test: Induction of apoptosis in human LNCAP cells assessed as up regulation of Bax expression upto 20 uM measured after 6 hrs by Rt-PCR; format: functional, cell-based; conditions: dose microM <=20, time 6.0 hrs, TDE = time-dependent effect
[5] = system: LNCaP; test: Induction of apoptosis in human LNCAP cells assessed as up regulation of Caspase 3 expression upto 20 uM measured after 6 hrs by Rt-PCR; format: functional, cell-based; conditions: dose microM <=20, time 6.0 hrs, TDE = time-dependent effect
[6] = system: LNCaP; test: Induction of apoptosis in human LNCAP cells assessed as up regulation of Caspase 9 expression upto 20 uM measured after 6 hrs by Rt-PCR; format: functional, cell-based; conditions: dose microM <=20, time 6.0 hrs, TDE = time-dependent effect
[7] = system: LNCaP; test: Induction of apoptosis in human LNCAP cells assessed as down regulation of Bcl-2 expression upto 20 uM measured after 6 hrs by Rt-PCR; format: functional, cell-based; conditions: dose microM <=20, time 6.0 hrs
[8] = molecular target: Methionine aminopeptidase 2 (Homo sapiens) (UniProt P50579); test: Inhibition of MetAP2 in human LNCaP cells assessed as reduction in AKT phosphorylation at 5 to 20 uM incubated upto 120 mins by Western blot analysis; format: cell-based; conditions: dose 5-20 µM, time min <=120
How it was run: (§2)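 LNCaP cells (1×10^6 per well, n = 3) plated in phenol-red-free RPMI-1640 with 1% FBS for 24 h, then exposed at 5 and 20 µM for 0, 15, 60 and 120 min. Lysates were assayed for total protein, and phosphorylated AKT, ERK, p38 and JNK were detected by Western blot.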
Target sequence in this assay (P50579 2-478 limits assumed): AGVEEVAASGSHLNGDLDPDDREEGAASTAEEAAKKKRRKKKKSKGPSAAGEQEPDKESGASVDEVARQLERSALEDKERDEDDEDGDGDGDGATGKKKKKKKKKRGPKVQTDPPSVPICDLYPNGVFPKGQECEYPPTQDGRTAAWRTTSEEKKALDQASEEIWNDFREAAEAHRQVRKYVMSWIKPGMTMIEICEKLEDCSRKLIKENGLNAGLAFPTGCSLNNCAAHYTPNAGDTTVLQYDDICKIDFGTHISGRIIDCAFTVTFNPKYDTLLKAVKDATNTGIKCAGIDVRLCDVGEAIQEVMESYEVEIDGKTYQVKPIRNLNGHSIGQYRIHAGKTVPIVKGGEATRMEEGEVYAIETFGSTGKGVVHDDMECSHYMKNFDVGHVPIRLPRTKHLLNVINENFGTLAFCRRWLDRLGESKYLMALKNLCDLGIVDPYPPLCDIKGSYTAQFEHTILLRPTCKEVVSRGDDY

[9] = molecular target: Methionine aminopeptidase 2 (Homo sapiens) (UniProt P50579); test: Inhibition of MetAP2 in human LNCaP cells assessed as reduction in ERK/MAPK phosphorylation at 5 to 20 uM incubated upto 120 mins by Western blot analysis; format: cell-based; conditions: dose 5-20 µM, time min <=120; how it was run: as §2
Target sequence in this assay (P50579 2-478 limits assumed): as above

[10] = molecular target: Methionine aminopeptidase 2 (Homo sapiens) (UniProt P50579); test: Inhibition of MetAP2 in human LNCaP cells assessed as reduction in P28/MAPK phosphorylation at 5 to 20 uM incubated upto 120 mins by Western blot analysis; format: cell-based; conditions: dose 5-20 µM; how it was run: as §2
Target sequence in this assay (P50579 2-478 limits assumed): as above

[11] = molecular target: Methionine aminopeptidase 2 (Homo sapiens) (UniProt P50579); test: Inhibition of MetAP2 in human LNCaP cells assessed as reduction in JNK/MAPK phosphorylation at 5 to 20 uM incubated upto 120 mins by Western blot analysis; format: cell-based; conditions: dose 5-20 µM, time min <=120; how it was run: as §2
Target sequence in this assay (P50579 2-478 limits assumed): as above

[12] = Toxicity in mouse assessed as effect on alkaline phosphatase level measured after 3 days by blood analyser(reference value: 144.50+/- 83.5 u/l); format: tissue-based; conditions: 72 h, time 3 day
[13] = Toxicity in mouse assessed as effect on alanine transaminase level measured after 3 days by blood analyser(reference value: 679.50+/- 71.5 u/l); format: tissue-based; conditions: 72 h, time 3 day
[14] = Toxicity in mouse assessed as effect on total bilirubin level measured after 3 days by blood analyser(reference value: 0.27+/- 0.05 mg/dl); format: tissue-based; conditions: 72 h, time 3 day
[15] = Toxicity in mouse assessed as effect on blood urea nitrogen level measured after 3 days by blood analyser(reference value: 27+/- 2.6 mg/dl); conditions: in vivo, 72 h, time 3 day
[16] = Toxicity in mouse assessed as effect on phosphate level measured after 3 days by blood analyser(reference value: 10.07+/- 1.06 mg/dl); format: tissue-based; conditions: 72 h, time 3 day
[17] = Toxicity in mouse assessed as effect on keratin level measured after 3 days by blood analyser(reference value: 0.2+/- 0.07 mg/dl); format: tissue-based; conditions: 72 h, time 3 day
[18] = Toxicity in mouse assessed as effect on glucose level measured after 3 days by blood analyser(reference value: 192+/- 33 mg/dl); format: tissue-based; conditions: 72 h, time 3 day
[19] = Toxicity in mouse assessed as effect on sodium level measured after 3 days by blood analyser(reference value: 148.33+/-1.89 mmol/l); format: tissue-based; conditions: 72 h, time 3 day
[20] = Toxicity in mouse assessed as effect on potassium level measured after 3 days by blood analyser(reference value: 10.7+/-2.2 mmol/l); format: tissue-based; conditions: 72 h, time 3 day
[21] = Toxicity in mouse assessed as effect on total protein level measured after 3 days by blood analyser(reference value: 5.7+/-0.4 g/dl); format: tissue-based; conditions: 72 h, time 3 day
[22] = Toxicity in mouse assessed as effect on globulin level measured after 3 days by blood analyser(reference value: 3.17+/-0.31 g/dl); format: tissue-based; conditions: 72 h, time 3 day
[23] = system: LNCaP; test: Antitumor activity against human LNCaP cells xenografted in mouse assessed as decrease in ROI of cancer tissue at 0.27 mg measured after 15 days by IVIS image analysis; format: functional; conditions: time 15 day
How it was run: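 LNCaP cells (5×10^6–6×10^6 cells/100 µL) injected subcutaneously into male nude mice; treatment given over 15 days, with controls receiving saline intraperitoneally every 4 days. Cancerous tissue visualized by in vivo imaging (IVIS).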

[24] = molecular target: Methionine aminopeptidase 2 (Homo sapiens) (UniProt P50579); test: Inhibition of MetAP2 (unknown origin) incubated measured at 12.5 to 200 uM for 30 mins by spectrophotometric analysis; conditions: dose 12.5-200 µM
Target sequence in this assay (P50579 whole entry, looked up): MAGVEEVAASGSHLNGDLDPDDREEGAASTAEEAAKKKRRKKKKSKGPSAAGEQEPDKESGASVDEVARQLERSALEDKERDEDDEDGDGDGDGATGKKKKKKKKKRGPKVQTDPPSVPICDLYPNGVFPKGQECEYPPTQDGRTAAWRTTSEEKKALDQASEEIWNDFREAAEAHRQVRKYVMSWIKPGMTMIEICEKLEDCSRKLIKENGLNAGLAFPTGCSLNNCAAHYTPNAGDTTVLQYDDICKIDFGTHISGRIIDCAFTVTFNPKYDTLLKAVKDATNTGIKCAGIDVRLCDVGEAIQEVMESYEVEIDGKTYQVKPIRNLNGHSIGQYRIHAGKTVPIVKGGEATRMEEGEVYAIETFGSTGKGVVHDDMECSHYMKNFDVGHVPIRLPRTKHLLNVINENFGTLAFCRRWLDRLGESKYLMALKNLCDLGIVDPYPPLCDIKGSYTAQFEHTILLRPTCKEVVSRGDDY

[25] = Toxicity in mouse assessed as effect on albumin level measured after 15 days by blood analyser(reference value: 2.6+/- 0.36 g/dl); conditions: 360 h

- inhibition [8]: Active
- inhibition [9]: Active
- inhibition ([10]; time min <=120): Active
- inhibition [11]: Active
- inhibition [24]: Active
SMILES: COc1ccc2cc([C@H](C)c3nnc(SCc4c(C)cc(C)cc4C)n3-c3ccc(F)cc3)ccc2c1
- pIC50 [1]: 4.36
- pIC50 [2]: 4.99
- pIC50 [3]: 5.66
- Activity [4]: Tde
- Activity [5]: Tde
- Activity [6]: Tde
- Activity [7]: Active
- Activity [12]: 58 U/L
- Activity [13]: 64.5 U/L
- Activity [14]: 0.3 mg/dL
- Activity [15]: 21.5 mg/dL
- Activity [16]: 7.15 mg/dL
- Activity [17]: 0.25 mg/dL
- Activity [18]: 154 mg/dL
- Activity [19]: 137.5 mmol/L
- Activity [20]: 5.6 mmol/L
- Activity [21]: 5.3 g/dL
- Activity [22]: 3.6 g/dL
- inhibition (INH) [23]: 55%
- Activity [25]: 1.25 g/dL

SMILES: COc1ccc2cc([C@H](C)c3nnc(SCc4ccc(Cl)cc4)n3-c3ccc(Cl)cc3)ccc2c1
- pIC50 [1]: 5.24
- pIC50 [2]: 3.96
- pIC50 [3]: 3.96

SMILES: COc1ccc2cc([C@H](C)c3nnc(SCc4c(Cl)cccc4Cl)n3-c3ccc(F)cc3)ccc2c1
- pIC50 [1]: 3.67
- pIC50 [2]: 4.91
- pIC50 [3]: 4.91

SMILES: COc1ccc2cc([C@H](C)c3nnc(SCc4ccc(C)cc4)n3-c3ccc(F)cc3)ccc2c1
- pIC50 [1]: 3.64
- pIC50 [2]: 4.35
- pIC50 [3]: < 3.40

SMILES: COc1cccc(CSc2nnc([C@@H](C)c3ccc4cc(OC)ccc4c3)n2-c2ccc(Cl)cc2)c1
- pIC50 [1]: 3.86
- pIC50 [2]: < 3.40
- pIC50 [3]: 3.79

SMILES: COc1ccc2cc([C@H](C)c3nnc(SCc4c(Cl)cccc4Cl)n3-c3ccc(Cl)cc3)ccc2c1
- pIC50 [1]: 4.46
- pIC50 [2]: 4.44
- pIC50 [3]: < 3.40

SMILES: COc1ccc2cc([C@H](C)c3nnc(SCc4ccc(F)cc4)n3-c3ccc(Cl)cc3)ccc2c1
- pIC50 [1]: 4.97
- pIC50 [2]: 4.47
- pIC50 [3]: 4.47

SMILES: COc1ccc2cc([C@H](C)c3nnc(SCc4ccc(Cl)cc4)n3-c3ccc(F)cc3)ccc2c1
- pIC50 [1]: < 3.40
- pIC50 [2]: 4.24
- pIC50 [3]: < 3.40

SMILES: COc1cccc(CSc2nnc([C@@H](C)c3ccc4cc(OC)ccc4c3)n2-c2ccc(F)cc2)c1
- pIC50 [1]: 3.68
- pIC50 [2]: 4.72
- pIC50 [3]: 4.84

SMILES: COc1ccc2cc([C@H](C)c3nnc(SCc4c(Cl)cccc4Cl)n3-c3cccc(Cl)c3)ccc2c1
- pIC50 [1]: 3.78
- pIC50 [2]: < 3.40
- pIC50 [3]: 4.13

SMILES: COc1ccc(CSc2nnc([C@@H](C)c3ccc4cc(OC)ccc4c3)n2-c2ccc(Cl)cc2)cc1
- pIC50 [1]: < 3.40
- pIC50 [2]: 4.14
- pIC50 [3]: < 3.40

SMILES: COc1ccc2cc([C@H](C)C(=O)NNC(=S)Nc3ccc(C(F)(F)F)cc3)ccc2c1
- pIC50 [1]: 4.19
- pIC50 [2]: 4.21
- pIC50 [3]: 4.03

- inhibition [8]: inactive
- inhibition [9]: inactive
- inhibition ([10]; time min <=120, in the assay text read “P38/MAPK” for “P28/MAPK”): inactive
- inhibition [11]: inactive
SMILES: COc1ccc(CSc2nnc([C@@H](C)c3ccc4cc(OC)ccc4c3)n2-c2ccc(F)cc2)cc1
- pIC50 [1]: < 3.40
- pIC50 [2]: < 3.40
- pIC50 [3]: 4.64

SMILES: COc1ccc2cc([C@H](C)c3nnc(SCc4ccc(F)cc4)n3-c3ccc(F)cc3)ccc2c1
- pIC50 [1]: < 3.40
- pIC50 [2]: 4.22
- pIC50 [3]: 3.98

SMILES: COc1ccc2cc([C@H](C)c3nnc(SCc4ccc(C)cc4)n3-c3ccc(Cl)cc3)ccc2c1
- pIC50 [1]: 5.08
- pIC50 [2]: 4.73
- pIC50 [3]: 4.28

SMILES: COc1ccc2cc([C@H](C)c3nnc(SCc4c(C)cc(C)cc4C)n3-c3cccc(Cl)c3)ccc2c1
- pIC50 [1]: 4.79
- pIC50 [2]: 4.03
- pIC50 [3]: < 3.40

SMILES: COc1ccc2cc([C@H](C)c3nnc(SCc4ccccc4)n3-c3ccc(Cl)cc3)ccc2c1
- pIC50 [1]: 4.85
- pIC50 [2]: 4.45
- pIC50 [3]: 4.30
